Measured values pooled from the literature.
Protocols differ between the studies behind these lines.
DRD3: D(3) dopamine receptor (DRD3, Homo sapiens, UniProt P35462)

SMILES	target	test	conditions	endpoint	result
CSCC[C@H](NC(=O)[C@H](CCC(=O)O)NC(=O)[C@@H]1CCCN1C(=O)[C@@H](NC(=O)[C@@H]1CCCN1)[C@@H](C)O)C(=O)N[C@@H](CCCNC(=N)N)C(=O)N[C@@H](CCC(=O)O)C(=O)N[C@@H](CCCCN)C(=O)N[C@@H](CC(C)C)C(=O)N[C@H]1CSSC[C@@H]2NC(=O)[C@@H](NC(=O)[C@H](CC(C)C)NC(=O)[C@@H](NC(=O)[C@H](CCC(N)=O)NC(=O)[C@H](CC(C)C)NC(=O)[C@H](CC(=O)O)NC(=O)[C@@H]3CCC(=O)N3)[C@@H](C)O)CSSC[C@H](NC(=O)CNC(=O)[C@H](CC(=O)O)NC(=O)[C@H]([C@@H](C)O)NC2=O)C(=O)N[C@@H](CO)C(=O)N[C@@H](CCSC)C(=O)N[C@@H]([C@@H](C)O)C(=O)N[C@@H](CC(=O)O)C(=O)N[C@@H](CC(C)C)C(=O)N[C@@H](CO)C(=O)N[C@@H](C)C(=O)N[C@@H](CC(C)C)C(=O)N[C@H](C(=O)O)CSSC[C@@H](C(=O)NCC(=O)NCC(=O)N2CCC[C@H]2C(=O)N[C@@H](CCCNC(=N)N)C(=O)N[C@@H](Cc2c[nH]c3ccccc23)C(=O)N[C@@H](CO)C(=O)N[C@H](C(=O)N[C@@H](CCC(=O)O)C(=O)N[C@@H](C)C(=O)O)[C@@H](C)O)NC(=O)[C@H](C(C)C)NC(=O)[C@H](CCCNC(=N)N)NC(=O)[C@H](C(C)C)NC(=O)[C@H](CC(C)C)NC(=O)[C@H](C)NC(=O)[C@H](CCCNC(=N)N)NC(=O)[C@H](C(C)C)NC(=O)[C@H](Cc2ccccc2)NC(=O)[C@H](Cc2c[nH]cn2)NC(=O)[C@H](Cc2c[nH]cn2)NC(=O)CNC1=O	Relaxin receptor 2 (RXFP2, Homo sapiens, UniProt Q8WXD0)	ligand displacement in cells	–	Ki	0.708 nM
CC(C)[C@@H](Nc1nc(Cl)nc2c1ncn2[C@H]1[C@H](O)[C@H](O)[C@]2(CN)C[C@H]12)C1CC1	DRD3	ligand displacement, radioligand	–	Ki	3470 nM
CC[C@H](C)[C@H](NC(=O)[C@H](Cc1ccccc1)NC(=O)[C@H](CC(=O)O)NC(=O)[C@H](CCCCN)NC(=O)[C@H](C)NC(=O)[C@H](C)NC(=O)[C@H](CCC(N)=O)NC(=O)CNC(=O)[C@H](CCC(=O)O)NC(=O)[C@H](CC(C)C)NC(=O)[C@H](Cc1ccc(O)cc1)NC(=O)[C@H](CO)NC(=O)[C@H](CO)NC(=O)[C@@H](NC(=O)[C@H](CC(=O)O)NC(=O)[C@H](CO)NC(=O)[C@@H](NC(=O)[C@H](Cc1ccc(O)cc1)NC(=O)[C@@H](NC(=O)CNC(=O)[C@H](CC(=O)O)NC(=O)[C@H](C)NC(=O)[C@@H](N)Cc1c[nH]cn1)[C@@H](C)O)[C@@H](C)O)[C@@H](C)CC)C(=O)N[C@@H](C)C(=O)N[C@@H](Cc1c[nH]c2ccccc12)C(=O)N[C@@H](CC(C)C)C(=O)N[C@@H](CCSC)C(=O)N[C@@H](CC(N)=O)C(=O)NCC(=O)N[C@@H](CCCNC(=N)N)C(=O)NCC(=O)O	Glucagon-like peptide 1 receptor (GLP1R, Homo sapiens, UniProt P43220)	reporter gene, agonist, luciferase	–	EC50	0.583 nM
CC(C)[C@@H]1NC(=O)[C@H](CO)NC(=O)[C@H](CO)NC(=O)[C@H](CO)N(C)C(=O)[C@H](CC(=O)O)NC(=O)[C@H](CO)NC(=O)[C@H](Cc2ccccc2)NC(=O)CSC[C@@H](C(=O)NCC(N)=O)NC(=O)[C@H](CC(N)=O)NC(=O)[C@H](CCCNC(=N)N)NC(=O)[C@H](Cc2ccc(-c3ccccc3)cc2)NC(=O)[C@H](Cc2ccc(-c3ccccc3)cc2)NC(=O)[C@H](CC(N)=O)NC(=O)[C@@H]2CCCN2C1=O	Protein Mdm4 (MDM4, Homo sapiens, UniProt O15151)	ligand displacement, TR-FRET	–	Ki	740 nM
c1cc[c]([Sn]([c]2ccccc2)[c]2ccccc2)cc1	Peroxisome proliferator-activated receptor gamma (PPARG, Homo sapiens, UniProt P37231)	reporter gene, agonist, luciferase	–	EC50	20 nM
CC(C)NCC1CCc2cc(CO)c([N+](=O)[O-])cc2N1 (centres unmarked)	DRD3	ligand displacement, radioligand	–	IC50	7400 nM
CCCC[C@@H](NC(=O)[C@@H](N)Cc1ccc(O)cc1)C(=O)NCC(=O)N[C@@H](Cc1ccc(F)cc1)C(=O)N(C)CCC[C@@]1(c2ccc(F)cc2)OCc2cc(C#N)ccc21	DRD3	ligand displacement, radioligand	–	Ki	4300 nM
O=C(O)[C@H]1O[C@@H](Oc2cc(O)cc(/C=C/c3ccc(O)cc3)c2)[C@H](O)[C@@H](O)[C@@H]1O	Cannabinoid receptor 1 (Cnr1, Mus musculus, UniProt P47746)	ligand displacement, radioligand	cell membranes	Ki	> 100000 nM
